12 compounds from ChEMBL document CHEMBL2396641, “Synthesis, antioxidant, and antimicrobial evaluation of some 2-arylbenzimidazole derivatives” (Bioorg Med Chem Lett, 2013) can be followed below.

One experiment concerns NIH3T3. Put plainly: Cytotoxicity against mouse NIH/3T3 cells after 48 hrs by SRB assay. The experiment is classed as cell-based. The settings on record: NIH3T3, 48 h. A general note: Sulforhodamine B stains cellular protein and so reports cell mass.
A further experiment relates to Bacillus cereus. Briefly: Antibacterial activity against Bacillus cereus after 24 hrs by agar dilution method. The experiment is classed as functional.
The subject of experiment [1] is Staphylococcus epidermidis. Briefly: Antibacterial activity against Staphylococcus albus after 24 hrs by agar dilution method. The experiment is classed as functional.
The next experiment deals with Staphylococcus aureus. Briefly: Antibacterial activity against Staphylococcus aureus after 24 hrs by agar dilution method. The experiment is classed as functional.
The subject of the next experiment is Pseudomonas aeruginosa. Put plainly: Antibacterial activity against Pseudomonas aeruginosa after 24 hrs by agar dilution method. The experiment is classed as functional.
The subject of a further experiment is Escherichia coli. Put plainly: Antibacterial activity against Escherichia coli after 24 hrs by agar dilution method. It counts as functional.
A short description of experiment [2]: Antioxidant activity assessed as ferric ion reducing ability after 20 mins by spectrophotometric analysis. It counts as functional.
The nature of experiment [3]: Antioxidant activity assessed as ferric ion reducing ability at 1 to 50 uM after 20 mins by spectrophotometric analysis. The experiment is classed as functional.
Experiment [4] relates to Radical scavenging activity. Put plainly: Antioxidant activity assessed as DPPH radical scavenging activity after 30 mins by spectrophotometric analysis. It counts as functional. A digest of the protocol: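 DPPH radical bleaching followed as loss of absorbance at 517 nm; IC50 derived; mean ± SD, n = 3.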
For orientation: The DPPH test is a chemical assay of radical scavenging.

Experiment [5] can be described thus: Antioxidant activity assessed as hydroxyl radical scavenging activity after 1 hr by spectrophotometric analysis. The experiment is classed as functional.
Experiment [6] is described as follows: Antioxidant activity assessed as superoxide radical anion scavenging activity by spectrophotometric analysis. The experiment is classed as functional.
The subject of experiment [7] is A549. Put plainly: Antioxidant activity in human A549 cells assessed as protection against H2O2-induced cell death at 50 to 100 uM preincubated for 1 hr prior to H2O2-challenge measured after 24 hrs by SRB assay. It counts as functional, cell-based.
In experiment [8] the test system is A549. Put plainly: Antioxidant activity in human A549 cells assessed as inhibition of AAPH-induced oxidative stress at 100 uM after 2 hrs by flow cytometric analysis relative to control. Conditions: A549, 2 h. The experiment is classed as functional. A digest of the protocol: (§1)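 A549 cells pretreated with AAPH 1 h to induce ROS stress, then compound added; intracellular ROS (hydrogen peroxides, hydroxyl radicals) quantified with DCFH-DA, by fluorescence imaging (×200) or flow cytometry; one representative of three independent experiments.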

Experiment [9] concerns A549. Briefly: Antioxidant activity in human A549 cells assessed as inhibition of AAPH-induced oxidative stress at 50 uM after 2 hrs by flow cytometric analysis relative to control. The settings on record: A549, 2 h. The experiment is classed as functional. A digest of the protocol: as §1
In general terms: A flow cytometer gives signals particle by particle.

Experiment [10] relates to A549. Put plainly: Antioxidant activity in human A549 cells assessed as decrease in AAPH-induced oxidative stress after 2 hrs by DCFH-DA staining-based fluorescent microscopic analysis. The experiment is classed as functional, cell-based. Summed up: as §1

Structures are written as SMILES. Converted amounts (≈) assume the structure as drawn. The source made the active and inactive calls.

Regarding `Oc1ccc2[nH]c(-c3ccccc3O)nc2c1`, the half-inhibitory concentration (IC50) with NIH3T3 is greater than 200 µM. Further, the minimal bactericidal concentration (MBC) was 25 µM (≈ 5.66 µg/mL) against Bacillus cereus, greater than 200 µM in experiment [1], 1.56 µM (≈ 0.353 µg/mL) in the experiment with Staphylococcus aureus and 25 µM (≈ 5.66 µg/mL) against Escherichia coli. Further, the MIC in the experiment on Bacillus cereus is 25 µM (≈ 5.66 µg/mL); in experiment [1], 100 µM (≈ 22.6 µg/mL); with Staphylococcus aureus, 1.56 µM (≈ 0.353 µg/mL); in the experiment on Pseudomonas aeruginosa it was greater than 200 µM; in the experiment with Escherichia coli, 6.25 µM (≈ 1.41 µg/mL). Moreover, in experiment [2], the Activity entry is “Dose-dependent effect”. Also, the outcome in [3] was Active. For the same compound, the EC50 stood at 30 µM in experiment [4], 124 µM in [5] and 169 µM in [6].
The compound `Oc1ccc2[nH]c(-c3ccc(O)c(O)c3)nc2c1` had an IC50 in the experiment on NIH3T3 greater than 200 µM. The MBC in the experiment on Bacillus cereus was greater than 200 µM. Besides, the MIC against Bacillus cereus is 100 µM (≈ 24.2 µg/mL); in experiment [1], greater than 200 µM; against Staphylococcus aureus, greater than 200 µM; with Pseudomonas aeruginosa, greater than 200 µM; against Escherichia coli, greater than 200 µM. Besides, in experiment [2], the Activity result is “Dose-dependent effect”. Also, in experiment [3], the outcome was Active. The concentration giving a half-maximal response (EC50) in experiment [4] is 33 µM; in experiment [5] it was 77 µM; in experiment [6], greater than 200 µM.
Regarding `Oc1ccc2[nH]c(-c3ccccc3)nc2c1`, the IC50 with NIH3T3 was greater than 200 µM. Besides, the MBC is 100 µM (≈ 21 µg/mL) against Bacillus cereus, 1.56 µM (≈ 0.328 µg/mL) in the experiment with Staphylococcus aureus and greater than 200 µM in the experiment with Escherichia coli. The minimal inhibitory concentration (MIC) against Bacillus cereus is 50 µM (≈ 10.5 µg/mL); in experiment [1], greater than 200 µM; against Staphylococcus aureus, 1.56 µM (≈ 0.328 µg/mL); with Pseudomonas aeruginosa, greater than 200 µM; against Escherichia coli, 100 µM (≈ 21 µg/mL). Moreover, the Activity result in experiment [2] was “Dose-dependent effect”. In addition, the outcome in experiment [3] was Active. The EC50 is 42 µM in experiment [4], greater than 200 µM in [5] and greater than 200 µM in experiment [6].
Take `CC(C)(C)c1cc(O)ccc1O` [E319]: the Activity entry in experiment [2] is “Dose-dependent effect”. Moreover, the EC50 is 36 µM in experiment [4], 65 µM in [5] and greater than 200 µM in [6].
`COc1ccc(-c2nc3cc(O)ccc3[nH]2)c(OC)c1` came in with an IC50 in the experiment with NIH3T3 greater than 200 µM. Moreover, the MBC was found to be 50 µM (≈ 13.5 µg/mL) in the experiment with Bacillus cereus, 0.39 µM (≈ 0.105 µg/mL) in the experiment with Staphylococcus aureus and 25 µM (≈ 6.76 µg/mL) in the experiment on Escherichia coli. Further, the MIC with Bacillus cereus was 50 µM (≈ 13.5 µg/mL); in [1] it was greater than 200 µM; in the experiment on Staphylococcus aureus, 0.39 µM (≈ 0.105 µg/mL); in the experiment with Pseudomonas aeruginosa it was greater than 200 µM; in the experiment with Escherichia coli, 12.5 µM (≈ 3.38 µg/mL). Moreover, the Activity result in experiment [2] was “Dose-dependent effect”. For the same compound, the result in experiment [3] was Active. In addition, the concentration giving a half-maximal response (EC50) was 32 µM in experiment [4], greater than 200 µM in experiment [5] and greater than 200 µM in experiment [6].
In turn, `Oc1cccc(-c2nc3cc(O)ccc3[nH]2)c1` gave an IC50 in the experiment with NIH3T3 greater than 200 µM. For the same compound, the minimal bactericidal concentration (MBC) with Bacillus cereus is 50 µM (≈ 11.3 µg/mL); in the experiment on Staphylococcus aureus, 1.56 µM (≈ 0.353 µg/mL); against Escherichia coli, greater than 200 µM. The MIC was 25 µM (≈ 5.66 µg/mL) in the experiment on Bacillus cereus; greater than 200 µM in experiment [1]; 1.56 µM (≈ 0.353 µg/mL) in the experiment with Staphylococcus aureus; greater than 200 µM against Pseudomonas aeruginosa; 100 µM (≈ 22.6 µg/mL) in the experiment with Escherichia coli. In addition, the Activity result in [2] was “Dose-dependent effect”. The outcome in experiment [3] was Active. The figures for the EC50 in experiment [4], in [5] and in [6] were 40 µM, greater than 200 µM and greater than 200 µM, respectively.
`COc1cc(O)ccc1-c1nc2cc(O)ccc2[nH]1` showed an IC50 in the experiment on NIH3T3 greater than 200 µM. Also, the minimal inhibitory concentration (MIC) against Bacillus cereus is greater than 200 µM; in experiment [1], greater than 200 µM; with Staphylococcus aureus it was greater than 200 µM; with Pseudomonas aeruginosa, greater than 200 µM; in the experiment on Escherichia coli, 12.5 µM (≈ 3.2 µg/mL). In the experiment on Escherichia coli, this compound showed an MBC of 25 µM (≈ 6.41 µg/mL). Moreover, the outcome with A549 [7] and in the experiment with A549 [10] was Active. Also, the inhibition at 100 µM in the experiment on A549 [8] is 70.4%. In addition, the inhibition at 50 µM in the experiment with A549 [9] came out at 25.3%. Also, the Activity result in experiment [2] is “Dose-dependent effect”. Also, the results for the EC50 in [4], in [5] and in experiment [6] were 27 µM, 46 µM and greater than 200 µM, respectively.
Compound `Oc1cc(O)cc(-c2nc3cc(O)ccc3[nH]2)c1` registered an IC50 in the experiment with NIH3T3 greater than 200 µM. Besides, the minimum bactericidal concentration (MBC) stood at 25 µM (≈ 6.06 µg/mL) against Bacillus cereus and 0.78 µM (≈ 0.189 µg/mL) against Staphylococcus aureus. The minimum inhibitory concentration (MIC) in the experiment on Bacillus cereus was 25 µM (≈ 6.06 µg/mL); in experiment [1] it was greater than 200 µM; with Staphylococcus aureus, 0.78 µM (≈ 0.189 µg/mL); with Pseudomonas aeruginosa, greater than 200 µM; against Escherichia coli it was greater than 200 µM. In addition, in [2], the Activity result was “Dose-dependent effect”. Besides, the result in [3] was Active. Further, the EC50 was 26 µM in experiment [4], greater than 200 µM in experiment [5] and greater than 200 µM in experiment [6].
For `COc1ccc2[nH]c(-c3cccc(O)c3)nc2c1`, in the experiment on NIH3T3, the IC50 was greater than 200 µM. Also, the figures for the MBC with Bacillus cereus, in the experiment with Staphylococcus aureus and in the experiment with Escherichia coli were 200 µM (≈ 48.1 µg/mL), 200 µM (≈ 48.1 µg/mL) and 100 µM (≈ 24 µg/mL), respectively. The MIC against Bacillus cereus was 25 µM (≈ 6.01 µg/mL); in experiment [1], greater than 200 µM; in the experiment on Staphylococcus aureus, 100 µM (≈ 24 µg/mL); in the experiment on Pseudomonas aeruginosa it was greater than 200 µM; against Escherichia coli it was 12.5 µM (≈ 3 µg/mL). For the same compound, the half-maximal effective concentration (EC50) in experiment [4], in experiment [5] and in [6] was greater than 200 µM each time.
In turn, `Oc1ccc(-c2nc3cc(O)ccc3[nH]2)cc1` came in with an IC50 in the experiment on NIH3T3 greater than 200 µM. For the same compound, the figures for the MBC with Bacillus cereus and against Staphylococcus aureus were 50 µM (≈ 11.3 µg/mL) and 1.56 µM (≈ 0.353 µg/mL), respectively. Besides, the minimum inhibitory concentration (MIC) in the experiment on Bacillus cereus is 50 µM (≈ 11.3 µg/mL); in experiment [1], greater than 200 µM; in the experiment with Staphylococcus aureus it was 1.56 µM (≈ 0.353 µg/mL); in the experiment on Pseudomonas aeruginosa, greater than 200 µM; against Escherichia coli, greater than 200 µM. Further, the Activity result in [2] was “Dose-dependent effect”. Besides, the outcome in experiment [3] was Active. The figures for the EC50 in [4], in experiment [5] and in [6] were 34 µM, 159 µM and greater than 200 µM, respectively.
Consider `COc1ccc(OC)c(-c2nc3cc(OC)ccc3[nH]2)c1`, for which the IC50 in the experiment with NIH3T3 was greater than 200 µM. Moreover, the figures for the MBC in the experiment with Bacillus cereus and against Staphylococcus aureus were 200 µM (≈ 56.9 µg/mL) and 50 µM (≈ 14.2 µg/mL), respectively. The minimal inhibitory concentration (MIC) in the experiment with Bacillus cereus is 100 µM (≈ 28.4 µg/mL); in [1] it was greater than 200 µM; in the experiment on Staphylococcus aureus, 6.25 µM (≈ 1.78 µg/mL); in the experiment on Pseudomonas aeruginosa, greater than 200 µM; in the experiment on Escherichia coli it was greater than 200 µM. Further, the concentration for a half-maximal effect (EC50) in [4], in experiment [5] and in [6] was greater than 200 µM in each case.
On to `COc1ccc(O)cc1-c1nc2cc(O)ccc2[nH]1`, for which the IC50 in the experiment on NIH3T3 is greater than 200 µM. The MBC with Bacillus cereus was greater than 200 µM. Besides, the minimal inhibitory concentration (MIC) in the experiment on Bacillus cereus was 100 µM (≈ 25.6 µg/mL); in experiment [1] it was greater than 200 µM; in the experiment with Staphylococcus aureus, greater than 200 µM; against Pseudomonas aeruginosa, greater than 200 µM; in the experiment with Escherichia coli it was greater than 200 µM. Moreover, in [2], the Activity result is “Dose-dependent effect”. Further, the result in experiment [3] was Active. The results for the 50% effective concentration (EC50) in experiment [4], in experiment [5] and in [6] were 23 µM, greater than 200 µM and greater than 200 µM, respectively.

The IC50 is the concentration that inhibits the measured activity by half. A low value points to greater potency in that assay. What is called MBC is the smallest concentration meeting the test's criterion for killing. In general, MIC refers to the smallest concentration in the dilution series that meets the test's criterion for growth inhibition. For orientation: EC50 means the concentration that produces a half-maximal response. As a reminder, the inhibition is the percentage by which the read-out fell short of the control.
